Calls of active or inactive are those of the source. The calls are words filed in the database; no cut-off is given here.
Legend:
[1] = target: T1, Polyamine deacetylase HDAC10 (Homo sapiens, UniProt Q969S8); test: Inhibition of dye-labeled tracer binding to HDAC10 (unknown origin) transfected in human HeLa cells measured after 2 hrs by nano-luciferase reporter gene-based BRET assay; format: cell-based
T1 sequence (Q969S8 whole entry): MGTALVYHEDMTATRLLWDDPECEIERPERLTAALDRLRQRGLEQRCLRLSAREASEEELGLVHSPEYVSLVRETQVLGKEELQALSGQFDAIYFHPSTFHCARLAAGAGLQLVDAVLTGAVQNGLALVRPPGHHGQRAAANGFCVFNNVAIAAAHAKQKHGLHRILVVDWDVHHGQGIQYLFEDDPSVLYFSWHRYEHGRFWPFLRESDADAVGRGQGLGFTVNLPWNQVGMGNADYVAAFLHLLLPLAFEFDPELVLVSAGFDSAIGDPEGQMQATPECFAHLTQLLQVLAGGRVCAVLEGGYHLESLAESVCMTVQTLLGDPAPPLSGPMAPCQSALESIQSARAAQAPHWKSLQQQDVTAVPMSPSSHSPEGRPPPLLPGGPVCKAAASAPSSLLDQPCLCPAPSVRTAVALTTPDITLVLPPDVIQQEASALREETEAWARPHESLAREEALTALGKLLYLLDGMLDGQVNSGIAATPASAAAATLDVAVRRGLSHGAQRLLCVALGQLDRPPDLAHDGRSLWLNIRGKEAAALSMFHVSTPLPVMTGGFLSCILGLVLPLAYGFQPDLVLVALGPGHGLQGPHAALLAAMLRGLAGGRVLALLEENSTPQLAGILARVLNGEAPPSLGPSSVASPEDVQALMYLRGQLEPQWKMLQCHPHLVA

[2] = target: T1, Polyamine deacetylase HDAC10; test: Inhibition of tubastatin-Alexa647-tracer binding to recombinant GST-tagged HDAC10 (unknown origin) measured after 1 hr by TR-FRET assay
[3] = target: T2, Protein deacetylase HDAC6 (Homo sapiens, UniProt Q9UBN7); test: Inhibition of dye-labeled tracer binding to HDAC6 (unknown origin) transfected in human HeLa cells measured after 2 hrs by nano-luciferase reporter gene-based BRET assay; format: cell-based
T2 sequence (Q9UBN7 whole entry): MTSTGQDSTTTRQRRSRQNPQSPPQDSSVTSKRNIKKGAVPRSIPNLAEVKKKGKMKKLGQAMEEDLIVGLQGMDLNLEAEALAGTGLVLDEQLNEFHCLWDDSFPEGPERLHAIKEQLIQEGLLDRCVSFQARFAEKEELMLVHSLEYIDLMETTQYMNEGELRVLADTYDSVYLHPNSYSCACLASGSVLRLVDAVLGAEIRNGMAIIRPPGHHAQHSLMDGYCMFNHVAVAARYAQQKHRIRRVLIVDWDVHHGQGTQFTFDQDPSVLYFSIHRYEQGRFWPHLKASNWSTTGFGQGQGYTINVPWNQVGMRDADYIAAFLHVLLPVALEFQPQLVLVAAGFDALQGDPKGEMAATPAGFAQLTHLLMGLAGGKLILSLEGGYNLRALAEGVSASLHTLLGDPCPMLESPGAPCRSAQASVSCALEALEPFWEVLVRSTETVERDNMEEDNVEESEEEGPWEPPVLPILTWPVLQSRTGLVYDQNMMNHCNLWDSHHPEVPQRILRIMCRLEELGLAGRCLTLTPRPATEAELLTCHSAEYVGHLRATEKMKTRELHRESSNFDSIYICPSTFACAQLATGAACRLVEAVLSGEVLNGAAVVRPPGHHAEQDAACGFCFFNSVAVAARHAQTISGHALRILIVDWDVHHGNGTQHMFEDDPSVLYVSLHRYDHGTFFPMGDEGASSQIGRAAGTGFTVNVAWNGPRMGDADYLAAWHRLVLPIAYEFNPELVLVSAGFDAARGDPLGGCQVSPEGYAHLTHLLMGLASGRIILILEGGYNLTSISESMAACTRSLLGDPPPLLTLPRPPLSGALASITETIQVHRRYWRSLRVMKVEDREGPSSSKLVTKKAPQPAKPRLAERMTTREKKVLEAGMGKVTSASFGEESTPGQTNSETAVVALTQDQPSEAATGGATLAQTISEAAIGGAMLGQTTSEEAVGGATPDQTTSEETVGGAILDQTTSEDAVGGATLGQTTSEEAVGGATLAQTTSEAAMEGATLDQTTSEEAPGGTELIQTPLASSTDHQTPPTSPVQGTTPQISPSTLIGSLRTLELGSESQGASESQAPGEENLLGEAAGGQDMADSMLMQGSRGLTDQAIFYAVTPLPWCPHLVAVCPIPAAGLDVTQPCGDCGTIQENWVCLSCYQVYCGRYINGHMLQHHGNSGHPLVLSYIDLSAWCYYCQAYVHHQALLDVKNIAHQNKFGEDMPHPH
Summary of the method: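 Live-cell target engagement by BRET: cells overexpressing nano-luciferase-tagged HDAC6 or HDAC10 are given a dye-labelled tracer and the nano-luciferase substrate, and a competing binder disrupts BRET. pIC50 comes from pooled data of two biological replicates, each run in triplicate. The selectivity fold is taken from the HDAC10 and HDAC6 BRET values.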

Histone deacetylase 1 = Histone deacetylase 1 (Homo sapiens, UniProt Q13547); test: Inhibition of recombinant full-length C-terminal FLAG-fused/His-tagged human HDAC1 expressed in baculovirus infected Sf9 insect cells measured after 40 mins by HDAC-Glo1/2 luminescent assay
[4] = target: Histone deacetylase 3/Nuclear receptor corepressor 2 (HDAC3/NCoR2) (Homo sapiens, UniProt O15379); test: Inhibition of human recombinant full length C-terminal His-tagged HDAC3 (1 to 428 residues)/N-terminal GST-tagged NCOR2 (395 to 489 residues) expressed in baculovirus infected insect cells measured after 40 mins by HDAC-Glo1/2 luminescent assay
Histone deacetylase 8 = target: T3, Histone deacetylase 8 (Homo sapiens, UniProt Q9BY41); test: Inhibition of recombinant human full length C-terminal His-tagged HDAC8 expressed in baculovirus infected insect cells measured after 40 mins by HDAC-Glo1/2 luminescent assay
T3 sequence (Q9BY41 whole entry): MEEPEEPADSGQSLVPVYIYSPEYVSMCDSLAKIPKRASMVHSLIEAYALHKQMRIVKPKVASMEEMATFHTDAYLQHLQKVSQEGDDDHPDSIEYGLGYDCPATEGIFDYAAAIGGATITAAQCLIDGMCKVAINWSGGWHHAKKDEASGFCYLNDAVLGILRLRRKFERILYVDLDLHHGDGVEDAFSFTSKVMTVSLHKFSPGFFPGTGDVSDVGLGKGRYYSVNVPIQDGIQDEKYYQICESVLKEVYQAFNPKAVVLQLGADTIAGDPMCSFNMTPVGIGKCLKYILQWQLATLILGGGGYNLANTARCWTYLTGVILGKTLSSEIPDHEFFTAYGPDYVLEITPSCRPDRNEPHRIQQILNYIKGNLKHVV

Histone deacetylase 2 = Histone deacetylase 2 (Homo sapiens, UniProt Q92769); test: Inhibition of recombinant full-length C-terminal His-tagged human HDAC2 expressed in baculovirus infected Sf9 insect cells measured after 40 mins by HDAC-Glo1/2 luminescent assay; format: cell-based
[5] = target: T4, Protein deacetylase HDAC6 (Homo sapiens) (UniProt Q9UBN7); test: Inhibition of HDAC6 in human BE(2)-C cells assessed as increase in tubulin acetylation at 10 uM measured after 24 hrs by Western blot analysis; format: cell-based
T4 sequence (whole entry): T2 sequence (Q9UBN7 whole entry)
Summary of the method: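 In the neuroblastoma BE(2)-C line, HDAC6 inhibition is read as tubulin acetylation by Western blot, comparing acetylated tubulin with total tubulin.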

Sequence of Histone deacetylase 2 (Q92769 whole entry): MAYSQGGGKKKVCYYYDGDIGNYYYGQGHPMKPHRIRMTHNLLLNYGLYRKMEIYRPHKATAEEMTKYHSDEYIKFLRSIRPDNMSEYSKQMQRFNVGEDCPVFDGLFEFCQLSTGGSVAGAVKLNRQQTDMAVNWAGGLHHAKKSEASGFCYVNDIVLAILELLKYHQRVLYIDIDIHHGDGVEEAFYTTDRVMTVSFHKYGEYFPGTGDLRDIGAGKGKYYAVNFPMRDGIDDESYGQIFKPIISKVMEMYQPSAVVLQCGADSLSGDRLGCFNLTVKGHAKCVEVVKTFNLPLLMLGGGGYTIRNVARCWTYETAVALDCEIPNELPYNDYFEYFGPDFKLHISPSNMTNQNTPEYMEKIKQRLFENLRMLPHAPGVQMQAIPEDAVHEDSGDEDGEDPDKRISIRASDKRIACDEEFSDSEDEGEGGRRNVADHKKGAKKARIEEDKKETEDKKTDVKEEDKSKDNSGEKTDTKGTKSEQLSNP
Sequence of Histone deacetylase 3/Nuclear receptor corepressor 2 (HDAC3/NCoR2) (O15379 whole entry, the tested form may be a part): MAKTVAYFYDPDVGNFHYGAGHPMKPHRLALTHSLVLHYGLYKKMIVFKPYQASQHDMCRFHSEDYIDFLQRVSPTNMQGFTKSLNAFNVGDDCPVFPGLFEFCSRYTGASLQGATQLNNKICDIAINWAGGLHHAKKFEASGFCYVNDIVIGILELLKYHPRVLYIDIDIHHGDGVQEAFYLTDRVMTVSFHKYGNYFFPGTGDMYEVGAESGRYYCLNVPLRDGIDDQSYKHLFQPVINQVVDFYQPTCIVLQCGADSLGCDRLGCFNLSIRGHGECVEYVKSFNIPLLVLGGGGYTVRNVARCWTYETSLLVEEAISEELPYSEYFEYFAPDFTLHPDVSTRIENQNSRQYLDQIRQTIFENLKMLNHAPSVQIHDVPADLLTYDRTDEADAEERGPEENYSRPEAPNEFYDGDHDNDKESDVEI
Sequence of Histone deacetylase 3/Nuclear receptor corepressor 2 (HDAC3/NCoR2) (Q9Y618 whole entry, further chain, the tested form may be a part): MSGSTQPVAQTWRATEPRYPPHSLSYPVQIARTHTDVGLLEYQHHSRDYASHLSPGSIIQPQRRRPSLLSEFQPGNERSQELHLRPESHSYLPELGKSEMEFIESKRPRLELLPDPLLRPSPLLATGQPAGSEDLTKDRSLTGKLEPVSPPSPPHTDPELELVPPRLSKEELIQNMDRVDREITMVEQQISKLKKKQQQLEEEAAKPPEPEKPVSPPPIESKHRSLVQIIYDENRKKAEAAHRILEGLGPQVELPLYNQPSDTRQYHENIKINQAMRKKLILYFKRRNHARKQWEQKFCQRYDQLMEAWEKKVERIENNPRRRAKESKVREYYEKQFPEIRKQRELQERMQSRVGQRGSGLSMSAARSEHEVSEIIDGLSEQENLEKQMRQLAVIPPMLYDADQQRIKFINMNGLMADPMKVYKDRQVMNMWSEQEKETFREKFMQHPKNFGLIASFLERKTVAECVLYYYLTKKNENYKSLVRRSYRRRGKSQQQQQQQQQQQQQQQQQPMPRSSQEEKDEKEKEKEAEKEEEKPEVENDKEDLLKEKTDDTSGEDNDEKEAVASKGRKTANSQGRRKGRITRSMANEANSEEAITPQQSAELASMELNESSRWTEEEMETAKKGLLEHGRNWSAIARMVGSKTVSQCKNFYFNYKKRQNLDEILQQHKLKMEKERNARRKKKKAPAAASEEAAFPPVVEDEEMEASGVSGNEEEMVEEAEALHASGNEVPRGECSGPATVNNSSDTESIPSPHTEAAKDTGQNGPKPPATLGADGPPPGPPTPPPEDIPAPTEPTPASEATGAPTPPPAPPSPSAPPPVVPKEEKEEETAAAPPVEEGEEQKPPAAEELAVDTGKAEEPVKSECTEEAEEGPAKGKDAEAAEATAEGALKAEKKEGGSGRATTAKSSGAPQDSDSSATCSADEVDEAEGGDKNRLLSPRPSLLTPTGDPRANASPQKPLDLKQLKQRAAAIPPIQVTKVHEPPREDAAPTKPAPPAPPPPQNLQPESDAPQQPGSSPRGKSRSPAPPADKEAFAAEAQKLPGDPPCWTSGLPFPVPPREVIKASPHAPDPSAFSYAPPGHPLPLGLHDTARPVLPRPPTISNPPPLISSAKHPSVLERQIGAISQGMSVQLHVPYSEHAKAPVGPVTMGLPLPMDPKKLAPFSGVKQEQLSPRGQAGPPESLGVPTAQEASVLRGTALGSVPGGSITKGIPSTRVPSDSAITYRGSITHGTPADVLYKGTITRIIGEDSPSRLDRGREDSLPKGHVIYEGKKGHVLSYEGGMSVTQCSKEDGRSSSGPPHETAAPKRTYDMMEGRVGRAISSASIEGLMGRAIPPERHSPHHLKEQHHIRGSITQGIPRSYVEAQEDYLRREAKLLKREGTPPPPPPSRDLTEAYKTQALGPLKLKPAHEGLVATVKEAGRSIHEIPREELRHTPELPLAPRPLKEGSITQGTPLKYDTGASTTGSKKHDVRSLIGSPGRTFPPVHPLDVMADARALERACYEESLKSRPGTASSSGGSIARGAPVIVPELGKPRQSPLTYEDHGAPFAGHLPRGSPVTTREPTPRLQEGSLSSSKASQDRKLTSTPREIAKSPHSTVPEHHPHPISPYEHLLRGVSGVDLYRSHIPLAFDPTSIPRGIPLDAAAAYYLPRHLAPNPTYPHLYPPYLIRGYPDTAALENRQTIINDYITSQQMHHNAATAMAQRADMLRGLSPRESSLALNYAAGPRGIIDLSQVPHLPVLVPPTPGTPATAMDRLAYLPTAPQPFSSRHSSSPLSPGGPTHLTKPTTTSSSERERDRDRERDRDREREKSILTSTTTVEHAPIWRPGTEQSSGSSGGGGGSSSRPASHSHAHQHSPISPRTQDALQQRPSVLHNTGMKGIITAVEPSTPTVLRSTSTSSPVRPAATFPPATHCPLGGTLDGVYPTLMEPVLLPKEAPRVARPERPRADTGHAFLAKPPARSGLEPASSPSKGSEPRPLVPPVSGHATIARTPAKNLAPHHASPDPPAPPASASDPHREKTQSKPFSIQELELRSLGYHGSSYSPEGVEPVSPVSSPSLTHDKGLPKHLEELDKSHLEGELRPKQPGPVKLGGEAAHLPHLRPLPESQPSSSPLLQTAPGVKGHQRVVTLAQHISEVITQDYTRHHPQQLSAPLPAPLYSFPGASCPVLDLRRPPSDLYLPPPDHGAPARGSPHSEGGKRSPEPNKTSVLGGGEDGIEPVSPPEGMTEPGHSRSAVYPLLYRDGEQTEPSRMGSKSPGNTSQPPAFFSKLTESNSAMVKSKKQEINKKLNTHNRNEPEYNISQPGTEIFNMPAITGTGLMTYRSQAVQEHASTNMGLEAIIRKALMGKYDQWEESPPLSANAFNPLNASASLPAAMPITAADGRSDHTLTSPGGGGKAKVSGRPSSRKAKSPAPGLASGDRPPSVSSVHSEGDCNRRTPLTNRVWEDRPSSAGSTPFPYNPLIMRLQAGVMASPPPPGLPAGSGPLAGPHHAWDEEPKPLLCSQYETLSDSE
Sequence of Histone deacetylase 1 (Q13547 whole entry, the tested form may be a part): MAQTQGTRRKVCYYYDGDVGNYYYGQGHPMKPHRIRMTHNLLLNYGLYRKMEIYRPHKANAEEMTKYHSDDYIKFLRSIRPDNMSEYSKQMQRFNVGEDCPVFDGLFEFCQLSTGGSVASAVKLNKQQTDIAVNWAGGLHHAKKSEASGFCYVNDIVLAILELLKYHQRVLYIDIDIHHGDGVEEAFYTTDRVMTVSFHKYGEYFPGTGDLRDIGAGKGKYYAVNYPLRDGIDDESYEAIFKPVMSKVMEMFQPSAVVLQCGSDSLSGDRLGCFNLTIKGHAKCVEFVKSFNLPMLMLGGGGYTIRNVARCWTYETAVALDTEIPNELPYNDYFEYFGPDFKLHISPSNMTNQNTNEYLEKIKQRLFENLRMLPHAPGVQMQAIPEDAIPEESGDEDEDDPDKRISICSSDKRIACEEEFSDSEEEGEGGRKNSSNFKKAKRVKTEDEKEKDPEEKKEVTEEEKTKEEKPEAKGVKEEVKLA

SMILES: CC(C)(C)OC(=O)NCc1cn(Cc2ccc(C(=O)NO)cc2)c2ccccc12
- IC50 [1]: 251 nM
- IC50 [2]: 158 nM
- IC50 [3]: 79.4 nM

SMILES: Cn1cc(CNCC2CCN(c3ncc(C(=O)NO)cn3)CC2)c2ccccc21 [QUISINOSTAT]
- IC50 [1]: 39.8 nM
- IC50 [2]: 10 nM

SMILES: CC(=O)N1CCc2c(c3ccccc3n2Cc2ccc(C(=O)NO)cc2)C1
- IC50 [1]: 2000 nM
- IC50 [2]: 501 nM
- IC50 [3]: 79.4 nM

SMILES: CN1CCCC1c1cn(Cc2ccc(C(=O)NO)cc2)c2ccccc12 (racemic)
- IC50 [1]: 5.01 nM
- IC50 (Histone deacetylase 1): 316 nM
- IC50 [2]: 5.01 nM
- IC50 [4]: 158 nM
- IC50 (Histone deacetylase 8): 398 nM
- IC50 [3]: 126 nM
- IC50 (Histone deacetylase 2): 2000 nM

SMILES: COCCc1cn(Cc2ccc(C(=O)NO)cc2)c2ccccc12
- IC50 [1]: 200 nM
- IC50 [2]: 126 nM
- IC50 [3]: 63.1 nM

SMILES: O=C(NO)c1ccc(Cn2cc(CN3CCCC3)c3ccccc32)cc1
- IC50 [1]: 3.98 nM
- IC50 (Histone deacetylase 1): 794 nM
- IC50 [2]: 3.98 nM
- IC50 [4]: 398 nM
- IC50 (Histone deacetylase 8): 316 nM
- IC50 [3]: 158 nM
- IC50 (Histone deacetylase 2): 6310 nM

SMILES: O=C(CCCCCCNC(=O)c1cnc(N(c2ccccc2)c2ccccc2)nc1)NO [RICOLINOSTAT]
- IC50 [1]: 1580 nM
- IC50 [2]: 126 nM

SMILES: Cc1c(C)n(Cc2ccc(C(=O)NO)cc2)c2ccccc12
- IC50 [1]: 631 nM
- IC50 (Histone deacetylase 1): 2510 nM
- IC50 [2]: 316 nM
- IC50 [4]: 3160 nM
- IC50 (Histone deacetylase 8): 1580 nM
- IC50 [3]: 31.6 nM
- IC50 (Histone deacetylase 2): 12600 nM

SMILES: CN(C)Cc1nn(Cc2ccc(C(=O)NO)cc2)c2ccccc12
- IC50 (Histone deacetylase 1): 1260 nM
- IC50 [2]: 20 nM
- IC50 [4]: 794 nM
- IC50 (Histone deacetylase 8): 794 nM
- IC50 [3]: 126 nM
- IC50 (Histone deacetylase 2): 7940 nM

SMILES: O=C(NO)c1ccc(Cn2c3c(c4ccccc42)CCCC3)cc1
- IC50 [1]: 2510 nM
- IC50 [2]: 1000 nM
- IC50 [3]: 63.1 nM

SMILES: CN1CCc2c(n(Cc3ccc(C(=O)NO)cc3)c3ccccc23)C1
- IC50 [1]: 158 nM
- IC50 (Histone deacetylase 1): 3160 nM
- IC50 [2]: 200 nM
- IC50 [4]: 3980 nM
- IC50 (Histone deacetylase 8): 3980 nM
- IC50 [3]: 63.1 nM
- IC50 (Histone deacetylase 2): 25100 nM

SMILES: CC(C)(C)c1cc2ccccc2n1Cc1ccc(C(=O)NO)cc1
- IC50 [1]: > 39800 nM
- inhibition [5]: Active
- IC50 [2]: 5010 nM
- IC50 [3]: 2000 nM

SMILES: CC(C)(C)OC(=O)Nc1ccc(-c2cc(C(=O)NCCCCCCC(=O)NO)no2)cc1
- IC50 [1]: 794 nM
- IC50 [2]: 316 nM

SMILES: C#Cc1cccc(Nc2ncnc3cc(OC)c(OCCCCCCC(=O)NO)cc23)c1 [CUDC-101]
- IC50 [1]: 398 nM
- IC50 [2]: 126 nM

SMILES: O=C(NO)c1ccc(Cn2cc(CCO)c3ccccc32)cc1
- IC50 [1]: 200 nM
- IC50 [2]: 79.4 nM
- IC50 [3]: 31.6 nM

SMILES: O=C(NO)c1ccc(Cn2c3c(c4ccccc42)CSCC3)cc1
- IC50 [1]: 398 nM
- IC50 [2]: 316 nM
- IC50 [3]: 126 nM

SMILES: Cn1cncc1-c1cn(Cc2ccc(C(=O)NO)cc2)c2ccccc12
- IC50 [1]: 50.1 nM
- IC50 (Histone deacetylase 1): 631 nM
- IC50 [2]: 25.1 nM
- IC50 [4]: 501 nM
- IC50 (Histone deacetylase 8): 398 nM
- IC50 [3]: 79.4 nM
- IC50 (Histone deacetylase 2): 3160 nM

SMILES: O=C(NO)c1ccc(Cn2ccc3ccccc32)cc1
- IC50 [1]: 158 nM
- IC50 [2]: 63.1 nM
- IC50 [3]: 63.1 nM

SMILES: O=C(NO)c1ccc(Cn2c3ccccc3c3ccccc32)cc1
- IC50 [1]: 3980 nM
- IC50 [2]: 2000 nM
- IC50 [3]: 39.8 nM

SMILES: CN(C)CCc1cn(Cc2ccc(C(=O)NO)cc2)c2ccccc12
- IC50 [1]: 25.1 nM
- IC50 [2]: 20 nM

SMILES: CN(C)Cc1cn(Cc2ccc(C(=O)NO)cc2)c2ccccc12
- IC50 [1]: 3.98 nM
- IC50 (Histone deacetylase 1): 1000 nM
- IC50 [2]: 5.01 nM
- IC50 [4]: 631 nM
- IC50 (Histone deacetylase 8): 398 nM
- IC50 [3]: 158 nM
- IC50 (Histone deacetylase 2): 6310 nM

SMILES: O=C(NO)c1ccc(Cn2c3c(c4ccccc42)COCC3)cc1
- IC50 [1]: 1000 nM
- IC50 (Histone deacetylase 1): 1580 nM
- IC50 [2]: 631 nM
- IC50 [4]: 1260 nM
- IC50 (Histone deacetylase 8): 794 nM
- IC50 [3]: 20 nM
- IC50 (Histone deacetylase 2): 7940 nM

SMILES: O=C(NO)c1ccc(CC(=O)N(CCO)c2ccccc2)cc1
- IC50 [1]: 316 nM
- IC50 [2]: 79.4 nM

From ChEMBL document CHEMBL4385610, “Selective Inhibition of Histone Deacetylase 10: Hydrogen Bonding to the Gatekeeper Residue is Implicated” (J Med Chem, 2019)
